Consider 19 compounds from ChEMBL document CHEMBL1132565 (J Med Chem, 1999).

For one series, the species on record is Cavia porcellus. As to the kind of experiment: In vitro concentration required to inhibit electrically evoked twitch in isolated guinea pig ileum. The class given is functional. The method in brief: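 Myenteric plexus-longitudinal muscle strips from male guinea pig small intestine, field-stimulated with supramaximal bipolar rectangular pulses. Inhibition of the electrically evoked twitch measured. IC50 taken from concentration-response curves, at least six tissues.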

The target of series [1] is Delta-type opioid receptor (Mus musculus, UniProt P32300). In words: Displacement of [3H]NLT from Opioid receptor delta 1 of adult male mouse brain. (In general: Displacement assays read how much labelled ligand stays bound in the presence of the test substance.)
Series [2] can be described thus: Half-life time of enzymatic breakdown in mouse liver. The class given is ADME. The method in brief: (§1)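 Methanol added to stop each sample, followed by centrifugation. Residual activity in the supernatant was bioassayed on GPI or MVD and expressed as % of time-0 recovery. Three experiments.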
The nature of series [3]: Half-life time of enzymatic breakdown in mouse brain. The class given is ADME. The method, boiled down:
as §1

The species entered for series [4] is Mus musculus. In words: In vitro concentration required to inhibit electrically evoked twitch in isolated mouse vas deferens. The class given is functional. The method, boiled down:
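Mouse vas deferens field-stimulated with supramaximal bipolar rectangular pulses. Inhibition of the electrically evoked twitch measured. IC50 taken from concentration-response curves, at least six tissues.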

A further series concerns the target Mu-type opioid receptor (Mus musculus, UniProt P42866). As to the kind of experiment: Displacement of [3H]-DAGO from Opioid receptor mu 1 of adult male mouse brain. Type of series: tissue-based. The method in brief: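 Crude membranes from adult male Albino Swiss mouse brain, pre-incubated 30 min at 25 °C to remove endogenous opioids. Competition against [3H]DAGO 0.5 nM on 1 mg membrane protein in 50 mM Tris-HCl pH 7.4, 35 °C for 90 min. Nonspecific binding defined with 10 µM naloxone, 12 inhibitor concentrations. GF/B filtration and scintillation counting. Ki from competition curves, run in triplicate.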

Series [5] deals with Mus musculus. In words: Antinociceptive activity after subcutaneous administration in mice was determined in analgesia hotplate test. The class given is functional. The method, boiled down:
(§2)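 Male CD-1 mice (25-30 g), peptide dissolved in sterile Ringer's solution and injected subcutaneously at 0.05 mL/10 g, 5-8 animals per dose. Hot plate at 55 °C, latency to back-paw licking or escape jump recorded. Cut-off 15 s. Mice not responding within 5 s before drug were excluded. Testing every 15 min for the first hour, then every 30 min. %MPE calculated. AD50 with 95% CL by Litchfield-Wilcox.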

Series [6] concerns Mus musculus. In words: Antinociceptive activity after subcutaneous administration in mice. Type of series: functional. The method, boiled down:
as §2

For series [7], the system named is Mus musculus. In words: Antinociceptive activity after subcutaneous administration in mice. p<0.05 vs dermorphin. Type of series: functional. The method, boiled down: as §2
Series [8] deals with Mus musculus. In words: Antinociceptive activity after subcutaneous administration in mice; the highest dose tested, 100 uM/Kg, was unable to produce a significant analgesia. The class given is functional, organism-based. The method, boiled down: as §2

Active and inactive are the calls of the source. Bounds are passed on as bounds.

Sequence of Mu-type opioid receptor (P42866 whole entry): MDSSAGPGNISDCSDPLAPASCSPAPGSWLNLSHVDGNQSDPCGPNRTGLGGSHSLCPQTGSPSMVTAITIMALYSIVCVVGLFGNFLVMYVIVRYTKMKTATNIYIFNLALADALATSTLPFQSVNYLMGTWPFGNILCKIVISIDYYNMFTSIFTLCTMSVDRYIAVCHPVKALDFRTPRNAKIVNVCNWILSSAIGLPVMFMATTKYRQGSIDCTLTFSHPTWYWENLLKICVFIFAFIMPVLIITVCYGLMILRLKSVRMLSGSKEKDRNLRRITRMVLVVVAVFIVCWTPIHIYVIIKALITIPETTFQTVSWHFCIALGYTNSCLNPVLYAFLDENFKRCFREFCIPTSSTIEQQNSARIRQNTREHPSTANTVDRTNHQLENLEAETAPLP
Sequence of Delta-type opioid receptor (P32300 whole entry): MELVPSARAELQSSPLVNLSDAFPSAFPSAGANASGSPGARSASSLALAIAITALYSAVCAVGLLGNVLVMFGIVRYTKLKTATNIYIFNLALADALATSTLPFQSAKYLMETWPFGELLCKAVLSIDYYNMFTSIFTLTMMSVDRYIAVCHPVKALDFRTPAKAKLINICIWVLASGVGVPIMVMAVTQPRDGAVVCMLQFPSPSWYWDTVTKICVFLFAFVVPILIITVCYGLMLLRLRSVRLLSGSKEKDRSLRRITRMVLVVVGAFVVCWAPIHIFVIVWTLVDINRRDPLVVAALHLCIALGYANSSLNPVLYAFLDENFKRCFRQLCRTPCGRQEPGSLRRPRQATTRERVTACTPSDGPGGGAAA

Turning to `CC(C)[C@H](NC(=O)[C@H](CC(=O)O)NC(=O)[C@H](Cc1ccccc1)NC(=O)[C@@H](C)NC(=O)[C@@H](N)Cc1ccc(O)cc1)C(=O)N[C@H](C(=O)N[C@@H](CO)C(=O)OC[C@H]1O[C@H](O)[C@H](O)[C@@H](O)[C@@H]1O)C(C)C`, the IC50 (commonly the concentration that gives 50% inhibition) in the series listed under Cavia porcellus is 1600 nM; in the series listed under Mus musculus [4] it was 3.1 nM. Moreover, the Ki (in general, a dissociation constant, usually derived from enzyme kinetics or from competition with a known ligand) is 23 nM in [1] and 879 nM at Mu-type opioid receptor. Also, the results for the half-life in series [2] and in series [3] were 3 h and above 4 h, respectively.

`CC(C)[C@H](NC(=O)[C@H](CC(=O)O)NC(=O)[C@H](Cc1ccccc1)NC(=O)[C@@H](C)NC(=O)[C@@H](N)Cc1ccc(O)cc1)C(=O)N[C@H](C(=O)N[C@H](CO)C(=O)OC[C@H]1O[C@H](O)[C@H](O)[C@@H](O)[C@@H]1O)C(C)C` gave an AD50 with Mus musculus [5] of 44 µM/kg.

Compound `CC(C)[C@H](NC(=O)[C@H](CC(=O)O)NC(=O)[C@H](Cc1ccccc1)NC(=O)[C@@H](C)NC(=O)[C@@H](N)Cc1ccc(O)cc1)C(=O)N[C@H](C(=O)N[C@H](C)C(=O)O[C@H]1O[C@H](O)[C@H](O)[C@@H](O)[C@H]1O)C(C)C` had an AD50 in the series with Mus musculus [5] of 19 µM/kg.

`CC(C)[C@H](NC(=O)[C@H](CC(=O)O)NC(=O)[C@H](Cc1ccccc1)NC(=O)[C@@H](C)NC(=O)[C@@H](N)Cc1ccc(O)cc1)C(=O)N[C@H](C(=O)NCC(N)=O)C(C)C` [DELTORPHIN C]: the half-inhibitory concentration (IC50) in the series filed under Cavia porcellus was 1240 nM; in the series filed under Mus musculus [4], 0.2 nM. The AD50 with Mus musculus [6] is 87 µM/kg. The results for the half-life in series [2] and in series [3] were 1.83 h and 4 h, respectively. The compound further yielded an inhibitory constant (Ki) at Mu-type opioid receptor of 1980 nM.

In the series with Mus musculus [7], `C[C@@H](NC(=O)[C@@H](N)Cc1ccc(O)cc1)C(=O)N[C@@H](Cc1ccccc1)C(=O)NCC(=O)N[C@@H](Cc1ccc(O)cc1)C(=O)N1C[C@H](O)C[C@H]1C(=O)N[C@@H](CCCCN)C(N)=O` gave an AD50 of 0.9 µM/kg. The IC50 in the series listed under Cavia porcellus was 2.1 nM; in the series listed under Mus musculus [4] it was 35 nM. The inhibition constant Ki is 1410 nM in series [1] and 0.5 nM on Mu-type opioid receptor. Besides, the half-life (in general, how long it takes for the measured level to halve) in series [2] worked out at 0.333 h; in [3], 0.5 h.

Regarding `CC(=O)O[C@@H]1[C@H](O)[C@@H](O)[C@@H](O)O[C@@H]1COC(=O)[C@H](C)NC(=O)[C@@H]1CCCN1C(=O)[C@H](Cc1ccc(O)cc1)NC(=O)CNC(=O)[C@H](Cc1ccccc1)NC(=O)[C@@H](C)NC(=O)[C@@H](N)Cc1ccc(O)cc1`, the figures for the half-maximal inhibitory concentration (IC50) in the series filed under Cavia porcellus and in the series filed under Mus musculus [4] were 6 nM and 65 nM, respectively. In the series with Mus musculus [6], this compound had an AD50 of 6.6 µM/kg. Moreover, the Ki was above 5000 nM in [1] and 11.2 nM on Mu-type opioid receptor.

As to `CC(C)[C@H](NC(=O)[C@H](CC(=O)O)NC(=O)[C@H](Cc1ccccc1)NC(=O)[C@@H](C)NC(=O)[C@@H](N)Cc1ccc(O)cc1)C(=O)N[C@H](C(=O)N[C@@H](CO)C(N)=O)C(C)C`, the figures for the IC50 in the series listed under Cavia porcellus and in the series filed under Mus musculus [4] were 1400 nM and 4.3 nM, respectively. Besides, the inhibition constant (Ki) came out at 30 nM in series [1] and 1100 nM on Mu-type opioid receptor.

In the series on Mus musculus [5], `CC(=O)O[C@H]1[C@@H](OC(=O)[C@@H](C)NC(=O)[C@@H](NC(=O)[C@@H](NC(=O)[C@H](CC(=O)O)NC(=O)[C@H](Cc2ccccc2)NC(=O)[C@@H](C)NC(=O)[C@@H](N)Cc2ccc(O)cc2)C(C)C)C(C)C)O[C@H](O)[C@H](O)[C@H]1O` came in with an AD50 of 61 µM/kg.

For `CC(=O)O[C@H]1[C@H](O)[C@@H](O)[C@@H](O)O[C@@H]1COC(=O)[C@H](CO)NC(=O)[C@@H](NC(=O)[C@@H](NC(=O)[C@H](CC(=O)O)NC(=O)[C@H](Cc1ccccc1)NC(=O)[C@@H](C)NC(=O)[C@@H](N)Cc1ccc(O)cc1)C(C)C)C(C)C`, the 50% inhibitory concentration (IC50) in the series listed under Cavia porcellus worked out at 1900 nM; in the series listed under Mus musculus [4], 2.7 nM. Moreover, the Ki in [1] amounted to 28 nM; on Mu-type opioid receptor, 1920 nM. The half-life is 4 h in series [2] and above 4 h in series [3].

Regarding `CC(=O)O[C@H]1[C@@H](OC(=O)[C@H](C)NC(=O)[C@@H](NC(=O)[C@@H](NC(=O)[C@H](CC(=O)O)NC(=O)[C@H](Cc2ccccc2)NC(=O)[C@@H](C)NC(=O)[C@@H](N)Cc2ccc(O)cc2)C(C)C)C(C)C)O[C@H](O)[C@H](O)[C@H]1O`, the 50% inhibitory concentration (IC50) was above 2000 nM in the series filed under Cavia porcellus and 43 nM in the series listed under Mus musculus [4]. Moreover, the Ki was 160 nM in [1] and 2830 nM at Mu-type opioid receptor.

`CC(C)[C@H](NC(=O)[C@H](CC(=O)O)NC(=O)[C@H](Cc1ccccc1)NC(=O)[C@@H](C)NC(=O)[C@@H](N)Cc1ccc(O)cc1)C(=O)N[C@H](C(=O)N[C@@H](C)C(=O)O[C@H]1O[C@H](O)[C@H](O)[C@@H](O)[C@H]1O)C(C)C`: the results for the 50% inhibitory concentration (IC50) in the series listed under Cavia porcellus and in the series filed under Mus musculus [4] were above 2000 nM and 36 nM, respectively. For the same compound, the inhibitory constant (Ki) was found to be 176 nM in series [1] and 1590 nM at Mu-type opioid receptor.

With `CC(=O)O[C@H]1[C@H](O)[C@@H](O)[C@@H](O)O[C@@H]1COC(=O)[C@@H](CO)NC(=O)[C@@H](NC(=O)[C@@H](NC(=O)[C@H](CC(=O)O)NC(=O)[C@H](Cc1ccccc1)NC(=O)[C@@H](C)NC(=O)[C@@H](N)Cc1ccc(O)cc1)C(C)C)C(C)C`, the AD50 in the series with Mus musculus [6] stood at 70 µM/kg.

With `C[C@H](NC(=O)[C@@H]1CCCN1C(=O)[C@H](Cc1ccc(O)cc1)NC(=O)CNC(=O)[C@H](Cc1ccccc1)NC(=O)[C@@H](C)NC(=O)[C@@H](N)Cc1ccc(O)cc1)C(N)=O`, the half-inhibitory concentration (IC50) in the series listed under Cavia porcellus was 1.6 nM; in the series listed under Mus musculus [4], 24 nM. Besides, the Ki in series [1] came out at 1110 nM; on Mu-type opioid receptor, 1.2 nM.

For the compound `C[C@H](NC(=O)[C@@H]1CCCN1C(=O)[C@H](Cc1ccc(O)cc1)NC(=O)CNC(=O)[C@H](Cc1ccccc1)NC(=O)[C@@H](C)NC(=O)[C@@H](N)Cc1ccc(O)cc1)C(=O)OC[C@H]1O[C@H](O)[C@H](O)[C@@H](O)[C@H]1O`, the IC50 was determined as 4 nM in the series listed under Cavia porcellus and 55 nM in the series filed under Mus musculus [4]. The compound also displayed an AD50 with Mus musculus [5] of 1.1 µM/kg. Moreover, the figures for the Ki (in [1]; on Mu-type opioid receptor) were 2850 nM and 2.5 nM, respectively.

As for `C[C@@H](NC(=O)[C@@H](N)Cc1ccc(O)cc1)C(=O)N[C@@H](Cc1ccccc1)C(=O)NCC(=O)N[C@@H](Cc1ccc(O)cc1)C(=O)N1CCC[C@H]1C(=O)N[C@@H](CO)C(=O)OC[C@H]1O[C@H](O)[C@H](O)[C@@H](O)[C@@H]1O`, the IC50 in the series listed under Cavia porcellus stood at 3.5 nM; in the series listed under Mus musculus [4] it was 40 nM. In the series on Mus musculus [5], this compound displayed an AD50 of 1.4 µM/kg. The half-life in [2] worked out at 0.5 h; in series [3], 0.633 h.

Consider `CC(=O)O[C@H]1[C@H](O)[C@@H](O)[C@@H](O)O[C@@H]1COC(=O)[C@H](CO)NC(=O)[C@@H]1CCCN1C(=O)[C@H](Cc1ccc(O)cc1)NC(=O)CNC(=O)[C@H](Cc1ccccc1)NC(=O)[C@@H](C)NC(=O)[C@@H](N)Cc1ccc(O)cc1`, for which the IC50 in the series filed under Cavia porcellus was determined as 8.2 nM; in the series filed under Mus musculus [4] it was 18 nM. For the same compound, the AD50 in the series with Mus musculus [6] amounted to 4.6 µM/kg. Also, the half-life amounted to 1 h in series [2] and 1.5 h in [3].

Regarding `C[C@@H](NC(=O)[C@@H](N)Cc1ccc(O)cc1)C(=O)N[C@@H](Cc1ccccc1)C(=O)NCC(=O)N[C@@H](Cc1ccc(O)cc1)C(=O)N1CCC[C@H]1C(=O)N[C@@H](CO)C(N)=O` [DERMORPHIN], the IC50 in the series listed under Cavia porcellus is 1.5 nM; in the series filed under Mus musculus [4], 19 nM. In the series with Mus musculus [6], this compound came in with an AD50 of 2.4 µM/kg. Further, the values for the half-life in series [2] and in series [3] were 0.167 h and 0.333 h, respectively. This compound also gave an inhibitory constant (Ki) at Mu-type opioid receptor of 1.1 nM.

With `CC(C)[C@H](NC(=O)[C@H](CC(=O)O)NC(=O)[C@H](Cc1ccccc1)NC(=O)[C@@H](C)NC(=O)[C@@H](N)Cc1ccc(O)cc1)C(=O)N[C@H](C(=O)N[C@@H](C)C(N)=O)C(C)C`, the IC50 in the series listed under Cavia porcellus was above 2000 nM; in the series listed under Mus musculus [4], 6.9 nM. In addition, the inhibition constant (Ki) in [1] came to 40 nM; on Mu-type opioid receptor, 1900 nM.

Regarding `CC(C)[C@H](NC(=O)[C@H](CC(=O)O)NC(=O)[C@H](Cc1ccccc1)NC(=O)[C@@H](C)NC(=O)[C@@H](N)Cc1ccc(O)cc1)C(=O)N[C@H](C(=O)N[C@H](C)C(N)=O)C(C)C`, in the series on Mus musculus [8], the AD50 result was “inactive”.
